Experimental data from ChEMBL document CHEMBL3621143, “Discovery of BMS-641988, a Novel Androgen Receptor Antagonist for the Treatment of Prostate Cancer” (ACS Med Chem Lett, 2015).
Activity calls are given as the source filed them. The rule behind the calls is not given here.

Assays:
[1] = Plasma concentration in immature Sprague-Dawley rat prostate weight model at 1 mg/kg, po qd administered for 4 days measured 2 hrs post last dose on day 4; assay type: ADME, organism-based
In short: (§1)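 Immature rat prostate weight model, oral dosing once daily at 1 or 10 mg/kg for 4 days. Plasma drug concentration (µM) measured 2 hours post-dose on day 4, n=3.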

Rattus norvegicus [2] = test: In vivo antagonist activity at androgen receptor in immature Sprague-Dawley rat prostate weight model assessed as testosterone propionate-induced weight of seminal vesicles over full body weight at 1 mg/kg, po qd administered for 4 days; assay type: functional; design: scale not given: the % may be the effect or the level left
In short: (§2)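 Immature rat prostate weight PK/PD model. Oral dosing once daily at 1 or 10 mg/kg for 4 days. Seminal vesicle weight expressed as % of full body weight, n=3, scaled so testosterone-treated control = 100% and sham = 10%.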

Androgen receptor [3] = biological target: T1, Androgen receptor (Homo sapiens, UniProt P10275); test: Displacement of [3H]-DHT from androgen receptor in human MDA-MB-453 cells after 90 mins by TopCount analysis; assay type: cell-based
T1 sequence (P10275 whole entry): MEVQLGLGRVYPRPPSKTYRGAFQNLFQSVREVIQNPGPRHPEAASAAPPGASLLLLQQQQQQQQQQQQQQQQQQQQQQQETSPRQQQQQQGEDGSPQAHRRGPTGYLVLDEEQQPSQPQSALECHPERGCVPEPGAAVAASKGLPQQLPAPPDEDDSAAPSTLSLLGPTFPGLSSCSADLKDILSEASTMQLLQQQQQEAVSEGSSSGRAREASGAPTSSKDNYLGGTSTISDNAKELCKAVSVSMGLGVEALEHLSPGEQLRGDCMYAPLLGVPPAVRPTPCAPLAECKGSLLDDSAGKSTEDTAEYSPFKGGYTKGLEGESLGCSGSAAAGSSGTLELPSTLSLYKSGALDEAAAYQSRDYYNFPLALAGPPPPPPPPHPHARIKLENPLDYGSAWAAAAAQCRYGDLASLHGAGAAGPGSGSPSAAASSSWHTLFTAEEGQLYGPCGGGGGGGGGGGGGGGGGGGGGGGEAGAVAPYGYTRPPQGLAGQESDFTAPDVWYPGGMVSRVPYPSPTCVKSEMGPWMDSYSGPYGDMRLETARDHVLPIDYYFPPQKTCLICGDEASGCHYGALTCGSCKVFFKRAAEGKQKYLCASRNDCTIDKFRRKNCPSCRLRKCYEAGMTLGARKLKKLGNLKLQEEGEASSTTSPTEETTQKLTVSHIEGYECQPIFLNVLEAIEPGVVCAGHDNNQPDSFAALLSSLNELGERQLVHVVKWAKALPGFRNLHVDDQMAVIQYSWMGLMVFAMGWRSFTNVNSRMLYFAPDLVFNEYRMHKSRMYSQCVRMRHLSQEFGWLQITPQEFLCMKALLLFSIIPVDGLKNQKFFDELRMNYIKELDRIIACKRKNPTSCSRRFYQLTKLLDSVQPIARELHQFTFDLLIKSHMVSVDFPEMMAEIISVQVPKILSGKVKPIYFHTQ

Rattus norvegicus [4] = test: In vivo antagonist activity at androgen receptor in immature Sprague-Dawley rat prostate weight model assessed as testosterone propionate-induced weight of seminal vesicles over full body weight at 10 mg/kg, po qd administered for 4 days; assay type: functional; design: scale not given: the % may be the effect or the level left; in short: as §2
Androgen receptor [5] = biological target: T1, Androgen receptor; test: Antagonist activity at androgen receptor in human MDA-MB-453 cells assessed as inhibition of DHT-induced PSA expression by alkaline phosphatase reporter gene assay; assay type: cell-based
[6] = Plasma concentration in immature Sprague-Dawley rat prostate weight model at 10 mg/kg, po qd administered for 4 days measured 2 hrs post last dose on day 4; assay type: ADME, organism-based; in short: as §1
[7] = Protein binding in mouse serum; assay type: ADME, cell-free; conditions: read-out: PB
CWR22 [8] = test: Antitumor activity against human CWR22 cells in Balb/c athymic (nu/nu) mouse CWR22-BMSLD1 prostate cancer xenograft model assessed as tumor growth inhibition at 150 mg/kg, po qd measured for 10 days during compound dosing; assay type: functional, organism-based
In short: (§3)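 CWR22-BMSLD1 human prostate cancer xenograft. Oral once-daily dosing at 90 mg/kg for 45 days, or at 150 mg/kg for 35 days, with a vehicle group. Median tumor volume (mm3) tracked against days post implant.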

CWR22 [9] = test: Antitumor activity against human CWR22 cells in Balb/c athymic (nu/nu) mouse CWR22-BMSLD1 prostate cancer xenograft model assessed as tumor growth inhibition at 150 mg/kg, po qd administered for 35 days measured from day 10 to 35 during compound dosing; assay type: functional, organism-based; in short: as §3

| SMILES | concentration at 2 h [1] [nM] | Activity (Rattus norvegicus [2]) [%] | Ki (Androgen receptor [3]) [nM] | Activity (Rattus norvegicus [4]) [%] | IC50 (Androgen receptor [5]) [nM] | concentration at 2 h [6] [nM] | fraction unbound [7] | TGI (CWR22 [8]) | TGI (CWR22 [9]) |
| --- | --- | --- | --- | --- | --- | --- | --- | --- | --- |
| C[C@]12O[C@@](C)(C[C@H]1NS(=O)(=O)c1cccnc1)[C@H]1C(=O)N(c3ccc(C#N)c(C(F)(F)F)c3)C(=O)[C@H]12 | 50 | 44 | 2 | 23 | 7 | 520 | – | – | – |
| CCC(=O)N[C@@H]1C[C@]2(C)O[C@]1(C)[C@@H]1C(=O)N(c3ccc(C#N)c(C(F)(F)F)c3)C(=O)[C@@H]12 | 24000 | 87 | 3 | 34 | 23 | 190000 | < 0.01 | – | – |
| CNS(=O)(=O)N[C@@H]1C[C@]2(C)O[C@]1(C)[C@@H]1C(=O)N(c3ccc(C#N)c(C(F)(F)F)c3)C(=O)[C@@H]12 | 10 | 89 | 50 | 36 | 34 | 230 | – | – | – |
| CC12C[C@H](O)[C@](C)(O1)[C@@H]1C(=O)N(c3ccc(C#N)c(I)c3)C(=O)[C@@H]12 (single isomer, unassigned) | – | – | 8 | – | 10 | – | – | – | – |
| CN(C(=O)[C@@H]1C[C@]2(C)O[C@]1(C)[C@@H]1C(=O)N(c3ccc(C#N)c(C(F)(F)F)c3)C(=O)[C@@H]12)c1ccccc1 | 1800 | 88 | 50 | 43 | 34 | 12000 | – | – | – |
| CC(O)(CS(=O)(=O)c1ccc(F)cc1)C(=O)Nc1ccc(C#N)c(C(F)(F)F)c1 (stereo not drawn) [BICALUTAMIDE] | 2300 | 69 | – | 41 | – | 9500 | – | Active | inactive |
| C[C@]12O[C@@](C)(C[C@H]1C(=O)O)[C@H]1C(=O)N(c3ccc(C#N)c(C(F)(F)F)c3)C(=O)[C@H]12 | – | – | 1600 | – | > 5000 | – | – | – | – |
| C[C@]12O[C@@](C)(C[C@H]1NS(=O)(=O)c1ccccc1F)[C@H]1C(=O)N(c3ccc(C#N)c(C(F)(F)F)c3)C(=O)[C@H]12 | 160 | 56 | 1 | 24 | 10 | 1900 | – | – | – |
| CC(C)OC(=O)[C@@H]1C[C@]2(C)O[C@]1(C)[C@@H]1C(=O)N(c3ccc(C#N)c(C(F)(F)F)c3)C(=O)[C@@H]12 | – | – | 23 | – | 22 | – | – | – | – |
| C[C@]12O[C@@](C)(C[C@H]1N)[C@H]1C(=O)N(c3ccc(C#N)c(C(F)(F)F)c3)C(=O)[C@H]12 | 80 | 89 | 31 | 89 | 60 | 480 | – | – | – |
| CC(C)NC(=O)N[C@@H]1C[C@]2(C)O[C@]1(C)[C@@H]1C(=O)N(c3ccc(C#N)c(C(F)(F)F)c3)C(=O)[C@@H]12 | 8300 | 115 | 31 | 56 | 60 | 60000 | < 0.01 | – | – |
| C[C@]12O[C@@](C)(C[C@H]1NS(C)(=O)=O)[C@H]1C(=O)N(c3ccc(C#N)c(C(F)(F)F)c3)C(=O)[C@H]12 | 290 | 64 | 12 | 26 | 20 | 4000 | – | – | – |
| C[C@]12O[C@@](C)(C[C@H]1NS(=O)(=O)c1ccccc1)[C@H]1C(=O)N(c3ccc(C#N)c(C(F)(F)F)c3)C(=O)[C@H]12 | 230 | 63 | 10 | 31 | 1 | 2400 | – | – | – |
